This is a sample that favours compounds with a hit; in the whole collection about 1% have one here.
PglD inh: C. jejuni PglD acetyltransferase inhibitors, primary screen, biochemical, DTNB colorimetric, single point. inhibition, % at 12.5 µM. purified PglD enzyme, DTNB colorimetric CoA detection. 360,000 compounds, 0.098% hits. UDP-N-acetylbacillosamine N-acetyltransferase PglD (Campylobacter jejuni). AID 602405, 2012; in the data active means inhibition above about 16%, passing the limit was not always enough; inconclusive means no clear call, values can overlap the other calls
VIM-2 inh: VIM-2 metallo-beta-lactamase inhibitors, primary screen, biochemical, epi-absorbance readout, Pseudomonas aeruginosa enzyme. purified VIM-2, nitrocefin hydrolysis, epi-absorbance fluorescence. inhibition, % at 5.6 µM. 290,000 compounds, 0.89% hits. AID 1527, 2009;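 active means inhibition above the mean of all tested compounds plus 3 SD, cutoff set per screening run, cut at about 7.5% in these data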;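 further: red hydrolysis product quenches plate fluorescence so inhibitors raise well fluorescence; 0% = enzyme with DMSO and 100% = DMSO without enzyme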
IMP-1 inhibitor: IMP-1 metallo-beta-lactamase inhibitors, primary screen, biochemical, epi-absorbance readout, Pseudomonas aeruginosa enzyme | inhibition, % at 5.6 µM | purified IMP-1, nitrocefin hydrolysis, epi-absorbance fluorescence | 290,000 compounds, 0.45% hits | AID 1556, 2009 | metallo-beta-lactamase IMP-1 (Pseudomonas aeruginosa);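 active means inhibition above the mean plus 3 SD of all compounds in the same screening run, cut at about 4.5% in these data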;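 further: 0% = IMP-1 with DMSO and 100% = DMSO wells lacking enzyme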
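System: purified IMP-1 / Input: IMP-1 dispensed at 0.2 nM / Medium: 50 mM HEPES pH 7.1, 50 µM ZnSO4, 0.05% Brij 35 / Timing: 15 min enzyme–compound preincubation, then 25 min nitrocefin reaction, 25 °C / Technique: plate fluorescence quenching by hydrolysis product, ex 480/em 530 nm / Repeats: singlicate testing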
PDI turbidity: inhibitors of human PDI, primary screen, biochemical, turbidity, single point, plate reader. inhibition, % at 10 µM. 350,000 compounds, 0.052% hits. PDI insulin aggregation turbidity, A650, 90 min. Protein disulfide-isomerase (Homo sapiens), P07237;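 active means mean inhibition across replicates of 30% or more, whatever share of single replicates reach that level; inconclusive means mean inhibition below 30% while every single replicate reaches 30%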
ERp5 block: inhibitors of ERp5-driven insulin aggregation, primary screen, biochemical, turbidity, absorbance 650 nm, single point; AID 651711, 2012; 350,000 compounds, 0.05% hits; inhibition, % at 9.99 µM; 90 min; Protein disulfide-isomerase A6 (Homo sapiens), Q15084;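 active means mean replicate inhibition above about 25%, with every replicate also reaching it, limit read from the data, passing the limit was not always enough; inconclusive means only one of those two criteria met; inactive means neither criterion met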
Target sequence (Q15084 whole entry, looked up): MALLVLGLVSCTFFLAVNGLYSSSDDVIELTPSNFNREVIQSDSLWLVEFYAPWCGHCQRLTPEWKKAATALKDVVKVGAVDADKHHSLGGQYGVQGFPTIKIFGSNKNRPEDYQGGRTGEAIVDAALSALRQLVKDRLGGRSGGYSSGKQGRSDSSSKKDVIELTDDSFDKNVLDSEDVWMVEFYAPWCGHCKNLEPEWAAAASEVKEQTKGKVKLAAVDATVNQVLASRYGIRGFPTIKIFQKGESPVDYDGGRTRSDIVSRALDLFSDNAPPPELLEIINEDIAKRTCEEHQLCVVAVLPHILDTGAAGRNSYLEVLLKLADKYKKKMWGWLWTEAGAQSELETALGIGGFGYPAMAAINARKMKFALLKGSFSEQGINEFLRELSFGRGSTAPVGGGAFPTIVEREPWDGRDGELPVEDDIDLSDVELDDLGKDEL
PvdQ inh: P. aeruginosa PvdQ acylase inhibitors, primary screen, biochemical, fluorescence, plate reader and imaging, single point. PvdQ acylase [Pseudomonas aeruginosa LESB58]. 340,000 compounds, 0.063% hits. inhibition, % at 10 µM. AID 488965, 2010. purified PvdQ acylase; in the data active means inhibition above about 30%, passing the limit was not always enough; inconclusive means no clear call, values can overlap the other calls;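 further: 0% = vehicle neutral wells and 100% = reference inhibitor wells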
Numbers without * were called inactive; ? = inconclusive; / = no result given.

SMILES	PglD inh	VIM-2 inh	IMP-1 inhibitor	PDI turbidity	ERp5 block	PvdQ inh
COc1ccc(Oc2ccc(/C=C/C(=O)c3ccc(O)cc3)cc2[N+](=O)[O-])cc1	/	-3	-2	99*	-48	-2
CCCN1CCN(CCCNC(=O)c2ccc3c(Cl)c4c(nc3c2)CCCC4)CC1	-4	8.4*	-3	2	1	-11
CSc1nnc2c(n1)OC(C)=Nc1ccccc1-2	6	11*	-2	-2	/	-5
O=P(O)(O)c1ccccc1OCCOCCOc1ccccc1P(=O)(O)O	4	23*	-3	1	/	2
CN(C)S(=O)(=O)c1cc(NC(=O)c2ccc(-n3ccnc3)c([N+](=O)[O-])c2)ccc1Cl	2	8.0*	-3	-8	3	-8
O=C(NNC(=O)c1nn(-c2ccc(F)cc2)ccc1=O)c1ccccc1Cl	-164	-3	8.4*	-1	1	16
COc1ccc(OC)c(N2CC(O)(c3cccs3)[N+]3=C2SCCC3)c1 (stereo unspecified)	4	8.2*	-1	5	-3	7
CCOC(=O)c1cc2c(s1)-c1c(C)cccc1OC2	2	-1	-2	/	-3	68*
Cc1cccc2c1-c1sc(C(=O)Nc3nccs3)cc1CO2	3	-1	-3	-13	?	-9
CN(CC1CCCO1)S(=O)(=O)c1ccc(C(=O)Nc2ccccc2F)cc1 (stereo unspecified)	/	-2	-2	6	-10	4
CCNC(=O)C1CC(=O)N(Cc2ccc(F)cc2)C(=Nc2ccc(OC)cc2)S1 (stereo unspecified)	/	0	-3	4	-9	-11
CS(=O)(=O)Nc1ccc(-c2ccc(/C=C3\SC(N)=NC3=O)o2)cc1	-3	8.8*	0	9	-2	7
CC(C)C#Cc1ccc2c(c1)O[C@H](CN(C)Cc1ccccc1)[C@H](C)CN([C@H](C)CO)S2(=O)=O	2	/	/	/	-6	/
CCOC(=O)N=Nc1c(O)n(C)c2ccccc12	-4	0	-1	-1	?	-16
Cc1ccc(NC(=O)c2cccc(S(C)(=O)=O)c2)cc1	/	1	-3	7	26*	0
COc1ccc2oc(C(=O)c3ccccc3)c(NC(=O)CN3CCN(C)CC3)c2c1	-10	9.2*	-2	-4	/	17
COc1ccc(NC(=O)CN(C)C(=O)Cc2ccsc2)cc1	0	1	5.0*	2	3	6
C[C@@H]1CN([C@@H](C)CO)C(=O)c2cc(NC(=O)Cn3cnnn3)ccc2O[C@H]1CN(C)C(=O)Nc1ccccc1	-2	/	/	/	9	/
CCCN(C)C[C@@H]1Oc2ncc(-c3cccc(C(=O)N(C)C)c3)cc2C(=O)N([C@@H](C)CO)C[C@@H]1C	-4	/	/	/	-3	/
COC(=O)C1Sc2[nH]c(=O)sc2C2c3ccccc3OC(=O)C12 (stereo unspecified)	-5	-1	1	-2	/	17
C[C@H](CO)N1C[C@H](C)[C@H](CN(C)S(=O)(=O)c2ccc(Cl)cc2)OCCCC[C@H](C)Oc2ccc(NS(=O)(=O)c3cn(C)cn3)cc2C1=O	0	/	/	/	2	/
Nc1cccc2c1C(=O)N(C(=O)/C=C/c1cccc(Br)c1)C2=O	5	0	4.8*	-4	2	3
CN(C)CCCNC(=O)C[C@@H]1CC[C@H]2[C@@H](COc3ccc(NC(=O)NC4CCCC4)cc3C(=O)N2C)O1	1	/	/	/	4	/
CCOc1cc2c(C#N)c(N3CCNCC3)nc(N)c2c(N)n1	-4	8.7*	-2	-4	/	-3
O=C1NC[C@H](Cc2ccccc2)N(C[C@H]2CCCN2C[C@H](Cc2ccc(O)cc2)N2C[C@H](Cc3ccc(O)cc3)N(CC3CCCCCC3)C(=O)C2=O)C1=O	-2	/	/	39*	1	-8
SMILES	PglD inh	VIM-2 inh	IMP-1 inhibitor	PDI turbidity	ERp5 block	PvdQ inh
C[C@H]1CN([C@@H](C)CO)C(=O)c2cccc(NS(=O)(=O)c3cn(C)cn3)c2O[C@@H]1CN(C)S(=O)(=O)c1cccs1	-2	/	/	/	0	/
CC(C)NC(=O)N(C)C[C@@H]1Oc2ccc(NC(=O)C3CC3)cc2CC(=O)N([C@@H](C)CO)C[C@@H]1C	-2	/	/	/	7	/
CC(=O)C1=C(O)C(=O)N(CCc2c[nH]c3ccccc23)C1c1ccc(O)cc1 (stereo unspecified)	/	-1	-3	46*	/	-1
C[C@H](CO)N1C[C@H](C)[C@H](CN(C)Cc2cccc(C(F)(F)F)c2)Oc2ncc(-c3ccc(F)cc3)cc2C1=O	/	/	/	/	9	/
CC(=O)N[C@H]1CC[C@H](CC(=O)NCc2ccc(Cl)cc2)O[C@H]1CO	17*	/	/	/	3	/
Cc1cccc(NC(=O)Nc2cc(C)on2)c1	2	-1	2	-7	/	39*
OC1CN=C2CCCc3c2n(c2ccc(Cl)cc32)C1 (stereo unspecified)	1	-2	-3	9	/	-11
CC(=C\c1ccccc1)/C=C1/SC(=S)N(C(C(=O)O)C(C)C)C1=O (stereo unspecified)	/	0	1	-2	-5	4
CCN(CC)CCCNC(=O)c1cc2c(-c3cccc(OC)c3)nn(C)c2s1	-1	8	-5	5	2	-18
CC(=O)Nc1ccc(Cc2nc3c([nH]2)c(=O)n(C)c(=O)n3C)cc1	/	0	12*	/	/	/
Oc1c(Br)cc(Br)cc1C=Nc1cccnc1	-7	-1	28*	4	0	-4
COCCCNc1nc(N)c([N+](=O)[O-])c(Nc2cc(OC)ccc2OC)n1	-1	-1	-3	4	1	-14
C[C@H]1CN([C@@H](C)CO)C(=O)c2cc(NC(=O)CCCCCC(=O)Nc3ccccc3N)ccc2O[C@H]1CN(C)C(=O)Nc1ccc(F)cc1	/	/	/	/	-1	/
CSc1nc2sc3c(c2c(=O)n1C)CCC3	0	7.7*	2	9	1	-15
O=C(C[C@H]1CC[C@@H]2[C@H](COC[C@@H](O)CN2Cc2nccs2)O1)NCc1ccccc1Cl	-2	/	/	/	0	/
CCOc1ccc(Nc2ncnc3ccc([N+](=O)[O-])cc23)cc1	/	-5	-2	-3	4	86*
O=C1CCc2cc(S(=O)(=O)NCc3ccccc3Cl)cc3c2N1CC3	-11	/	/	6	29*	2
CN(C)C(=O)C[C@@H]1C[C@@H]2c3cc(NS(C)(=O)=O)ccc3O[C@@H]2[C@H](CO)O1	4	/	/	/	77*	/

Compound activity from PubChem BioAssay.
